Test results reported in ChEMBL document CHEMBL1817615, “Dimerization of piceatannol by Momordica charantia peroxidase and α-glucosidase inhibitory activity of the biotransformation products” (Bioorg Med Chem, 2011).

Test: Inhibition of yeast alpha-glucosidase using p-nitrophenyl a-D-glucopyranoside as substrate by spectrophotometry
Set-up: species or system Saccharomyces cerevisiae
Method in brief: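 Yeast enzyme at 1 U/mL with 0.01 M p-nitrophenyl α-D-glucopyranoside substrate, in 0.067 M KH₂PO₄–Na₂HPO₄ buffer, pH 6.8. Reaction run at 37 °C for 10 min and inhibition read spectrophotometrically. Method adapted with slight modification from a published procedure.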

SMILES: CC(=O)Oc1cc([C@@H]2c3c(O)cc(O)cc3[C@H]3[C@H](c4ccc(O)c(OC(C)=O)c4)c4c(O)cc(O)cc4[C@@H]23)ccc1O
- IC50: 131 µM

SMILES: CC(=O)Oc1cc([C@H]2Oc3ccc(/C=C/c4cc(O)cc(O)c4)cc3O[C@@H]2c2cc(O)cc(O)c2)ccc1O (racemic)
- IC50: 69.3 µM

SMILES: Oc1cc(O)cc(/C=C/c2cc(O)c3c(c2)[C@H](c2cc(O)cc(O)c2)[C@@H](c2ccc(O)c(O)c2)O3)c1 (racemic)
- IC50: 1.13 µM

SMILES: COc1cc([C@@H]2c3c(O)cc(O)cc3[C@H]3[C@H](c4ccc(O)c(O)c4)c4c(O)cc(O)cc4[C@@H]23)ccc1O (racemic)
- IC50: 109 µM

SMILES: COc1cc([C@H]2Oc3c(O)cc(/C=C/c4cc(O)cc(O)c4)cc3[C@@H]2c2cc(O)cc(O)c2)ccc1O (relative stereo)
- IC50: 3.04 µM

SMILES: Oc1cc(O)c2c(c1)[C@H]1[C@H](c3ccc(O)c(O)c3)c3c(O)cc(O)cc3[C@H]1[C@@H]2c1ccc(O)c(O)c1 [CARAROSINOL D]
- IC50: 79.1 µM

SMILES: OC[C@H]1NC[C@H](O)[C@@H](O)[C@@H]1O [DUVOGLUSTAT]
- IC50: 20.6 µM

SMILES: COc1cc(/C=C2/c3cc(O)cc(O)c3[C@H](c3ccc(O)c(OC)c3)[C@H]2c2cc(O)cc(O)c2)ccc1O [GNETULIN]
- IC50: 70.2 µM

SMILES: Oc1cc(O)cc(/C=C/c2ccc3c(c2)O[C@H](c2cc(O)cc(O)c2)[C@@H](c2ccc(O)c(O)c2)O3)c1 [MAACKIN]
- IC50: 23.2 µM

SMILES: Oc1cc(O)cc(/C=C/c2ccc(O)c(O)c2)c1 [PICEATANNOL]
- IC50: 34.3 µM
